These results are taken from ChEMBL document CHEMBL4270631, “Design, synthesis and in vitro anti-Zika virus evaluation of novel Sinefungin derivatives” (Eur J Med Chem, 2018).

Data set [1] in a line: Inhibition of recombinant N-terminal GST-tagged Dengue virus 3 NS5 N7-MTase activity expressed in Escherichia coli BL21 by scintillation proximity assay. Also on record: species or system dengue virus type 3. (In general: SPA uses beads or plates that emit light when radiolabelled molecules are held near them.)
The nature of data set [2]: Inhibition of recombinant N-terminal GST-tagged Dengue virus 3 2'-O-MTase activity expressed in Escherichia coli BL21 by scintillation proximity assay. Details: species or system dengue virus type 3.
The nature of data set [3]: Inhibition of recombinant N-terminal GST-tagged Dengue virus 3 NS5 N7-MTase F133A mutant expressed in Escherichia coli BL21 by scintillation proximity assay. Details: species or system dengue virus type 3.
Data set [4] in a line: Inhibition of recombinant N-terminal GST-tagged Dengue virus 3 2'-O-MTase F133A mutant expressed in Escherichia coli BL21 by scintillation proximity assay. Also on record: species or system dengue virus type 3.
Data set [5] addresses DNA (cytosine-5)-methyltransferase 1 (Homo sapiens, UniProt P26358). Nature of the data set: Inhibition of human DNMT1A using double-stranded hemi-DNA oligonucleotide as substrate measured after 40 mins by [3H]methyl incorporation assay.
Data set [6] deals with mRNA cap guanine-N(7) methyltransferase (Homo sapiens, UniProt O43148). Nature of the data set: Inhibition of recombinant human N-terminal His-tagged RNMT (1 to 476 residues) expressed in Escherichia coli BL21 using 5'-GpppAGAACCUG-biotin-TEG-3 as substrate after 10 mins by [3H]methyl incorporation assay.
mRNA cap guanine-N(7) methyltransferase, sequence (O43148 whole entry, the tested form may be a part): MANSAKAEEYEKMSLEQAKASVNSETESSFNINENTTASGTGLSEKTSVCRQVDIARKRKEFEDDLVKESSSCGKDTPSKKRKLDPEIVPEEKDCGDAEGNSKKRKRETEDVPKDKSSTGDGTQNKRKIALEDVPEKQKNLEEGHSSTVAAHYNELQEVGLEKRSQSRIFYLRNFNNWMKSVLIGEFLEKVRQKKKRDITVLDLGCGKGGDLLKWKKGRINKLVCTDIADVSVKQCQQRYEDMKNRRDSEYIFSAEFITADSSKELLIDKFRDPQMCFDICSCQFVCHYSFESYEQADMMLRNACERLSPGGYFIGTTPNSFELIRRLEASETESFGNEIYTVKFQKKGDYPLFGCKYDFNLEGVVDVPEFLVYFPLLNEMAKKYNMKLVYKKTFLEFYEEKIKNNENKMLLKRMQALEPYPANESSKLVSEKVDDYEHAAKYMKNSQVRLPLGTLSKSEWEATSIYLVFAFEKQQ
Data set [7] relates to Zika virus. As to the kind of experiment: Antiviral activity against Zika virus SMGC infected in BHK cells assessed as inhibition of virus induced cytopathic effect after 8 days by CellTiter-Glo luminescent cell viability assay. Type of data set: functional, organism-based. The note with it: 192 h. In outline:
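BHK cells seeded at 5,000/well in DMEM with 10% FBS and P/S, 24 h at 37°C, 5% CO₂, then switched to maintenance medium (DMEM, 2% FBS, P/S). Vero-grown ZIKV diluted to 100TCID₅₀ added with compounds in 3-fold dilutions from 50 μM; incubated 8 days until 100% CPE; viability read by CellTiter-Glo luminescence; IC50 calculated from curves.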

The nature of data set [8]: Cytotoxicity against BHK cells after 8 days by CellTiter-Glo assay. Type of data set: cell-based, Mesocricetus auratus. As to conditions: hamster. The procedure, abridged:
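BHK cells seeded at 5,000/well, allowed 24 h recovery, then given maintenance medium (DMEM, 2% FBS, P/S) containing compound in 3-fold dilutions from 200 μM to 0.09 μM, or drug-free. Viability read by CellTiter-Glo luminescence after 8 days' exposure; CC50 calculated from curves.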

The nature of data set [9]: Selectivity index, ratio of CC50 for BHK cells to IC50 for Zika virus SMGC infected in BHK cells. Type of data set: toxicity, cell-based. The note with it: hamster, BHK cells infected with Zika virus SMGC, read-out: Ratio CC50/IC50. The procedure, abridged: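 Ratio of CC50 from 8-day CellTiter-Glo viability of uninfected BHK cells (compound 200–0.09 μM) to IC50 from 8-day protection of BHK cells against 100TCID₅₀ ZIKV-induced CPE (compound from 50 μM, 3-fold dilutions), both in DMEM with 2% FBS.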

In data set [10] the test system is Zika virus. As to the kind of experiment: Potency index, ratio of EPZ004777 IC50 to test compound IC50 for Zika virus SMGC infected in BHK cells. Type of data set: functional.

DNA (cytosine-5)-methyltransferase 1, sequence (P26358 whole entry, the tested form may be a part): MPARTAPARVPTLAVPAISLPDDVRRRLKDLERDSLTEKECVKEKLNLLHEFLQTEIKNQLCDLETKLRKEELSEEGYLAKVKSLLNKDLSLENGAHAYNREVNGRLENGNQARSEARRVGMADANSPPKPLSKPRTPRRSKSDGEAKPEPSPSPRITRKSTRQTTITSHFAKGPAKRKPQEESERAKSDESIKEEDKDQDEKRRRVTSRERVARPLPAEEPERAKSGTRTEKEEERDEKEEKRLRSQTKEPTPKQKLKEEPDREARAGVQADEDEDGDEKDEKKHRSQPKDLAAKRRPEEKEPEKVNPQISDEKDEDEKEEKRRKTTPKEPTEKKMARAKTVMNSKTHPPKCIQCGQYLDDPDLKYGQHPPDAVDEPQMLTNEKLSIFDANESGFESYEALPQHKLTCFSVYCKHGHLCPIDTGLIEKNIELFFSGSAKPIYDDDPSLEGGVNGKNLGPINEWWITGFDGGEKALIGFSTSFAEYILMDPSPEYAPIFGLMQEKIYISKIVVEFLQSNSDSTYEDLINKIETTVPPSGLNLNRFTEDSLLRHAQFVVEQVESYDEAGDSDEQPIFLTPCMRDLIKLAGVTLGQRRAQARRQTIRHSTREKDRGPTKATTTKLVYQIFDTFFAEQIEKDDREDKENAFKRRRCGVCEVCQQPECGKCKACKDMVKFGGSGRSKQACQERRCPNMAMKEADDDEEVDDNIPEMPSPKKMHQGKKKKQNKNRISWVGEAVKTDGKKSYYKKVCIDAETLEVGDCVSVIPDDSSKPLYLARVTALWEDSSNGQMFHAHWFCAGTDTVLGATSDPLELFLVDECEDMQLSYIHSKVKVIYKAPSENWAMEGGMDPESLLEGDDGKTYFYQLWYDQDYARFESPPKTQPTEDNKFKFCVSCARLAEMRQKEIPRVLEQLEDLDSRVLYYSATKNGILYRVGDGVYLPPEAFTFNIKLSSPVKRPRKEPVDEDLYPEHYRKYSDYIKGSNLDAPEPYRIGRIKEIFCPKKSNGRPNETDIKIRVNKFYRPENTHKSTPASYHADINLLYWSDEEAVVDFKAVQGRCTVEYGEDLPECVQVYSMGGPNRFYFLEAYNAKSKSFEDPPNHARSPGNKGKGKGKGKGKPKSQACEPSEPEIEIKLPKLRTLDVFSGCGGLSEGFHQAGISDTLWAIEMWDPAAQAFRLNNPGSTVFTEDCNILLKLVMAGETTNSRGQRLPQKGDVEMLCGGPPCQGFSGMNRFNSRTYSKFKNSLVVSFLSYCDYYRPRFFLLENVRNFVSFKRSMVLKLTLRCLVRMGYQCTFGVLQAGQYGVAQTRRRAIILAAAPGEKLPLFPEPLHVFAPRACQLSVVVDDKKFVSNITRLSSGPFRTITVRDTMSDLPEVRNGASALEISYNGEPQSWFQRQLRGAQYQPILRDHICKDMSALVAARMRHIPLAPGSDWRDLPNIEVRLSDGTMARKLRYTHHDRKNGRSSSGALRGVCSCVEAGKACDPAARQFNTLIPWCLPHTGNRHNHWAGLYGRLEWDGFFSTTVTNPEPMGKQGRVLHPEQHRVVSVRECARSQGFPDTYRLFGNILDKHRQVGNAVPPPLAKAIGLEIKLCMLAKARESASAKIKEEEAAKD

Turning to `N[C@@H](CCSC[C@H]1O[C@@H](n2cnc3c(NCc4cccc(Cl)c4)ncnc32)[C@H](O)[C@@H]1O)C(=O)O`, the Ki in [1] was 0.002 to 0.24 µM; in [2] it was 0.002 to 0.24 µM; in data set [3], 0.044 to 5.68 µM; in data set [4], 0.044 to 5.68 µM; in data set [5], more than 50 µM; in [6], more than 50 µM.
As to `CC(C)N(CCCNC(=O)Nc1ccc(C(C)(C)C)cc1)C[C@H]1O[C@@H](n2ccc3c(N)ncnc32)[C@H](O)[C@@H]1O`, in data set [7], the concentration for half-maximal inhibition (IC50) was 35.2 µM. This compound gave a CC50 at 192 h in data set [8] of more than 200 µM. For the same compound, in [9], the selectivity ratio was more than 5.68.
Regarding `CC(C)N(CCCNC(=O)Nc1ccc(C(F)(F)F)cc1)C[C@H]1O[C@@H](n2cnc3c(NCc4cccc(F)c4)ncnc32)[C@H](O)[C@@H]1O`, the half-inhibitory concentration (IC50) in [7] was 6.46 µM. The compound further yielded a half-maximal cytotoxic concentration (CC50) at 192 h in [8] of 20.3 µM. For the same compound, in data set [9], the selectivity ratio was found to be 3.14. Further, in data set [10], the “Ratio IC50” value is given as 5 - 7.7.
Consider `CC(C)N(CCCNC(=O)NC(C)(C)C)C[C@H]1O[C@@H](n2cnc3c(NCc4cccc(F)c4)ncnc32)[C@H](O)[C@@H]1O`, for which the IC50 in [7] is more than 50 µM.
`CC(C)N(CCCNC(=O)Nc1ccc(C(C)(C)C)cc1)C[C@H]1O[C@@H](n2cnc3c(NCc4cccc(Cl)c4)ncnc32)[C@H](O)[C@@H]1O`: the half-maximal cytotoxic concentration (CC50) at 192 h in [8] is 6.73 µM.
On to `CC(C)N(CCCO)C[C@H]1O[C@@H](n2cnc3c(NCc4cccc(F)c4)ncnc32)[C@H](O)[C@@H]1O`, for which the IC50 in [7] was more than 50 µM.
For `COc1ccc(NC(=O)NCCCN(C[C@H]2O[C@@H](n3cnc4c(NCc5cccc(F)c5)ncnc43)[C@H](O)[C@@H]2O)C(C)C)cc1`, the IC50 in data set [7] is more than 50 µM.
For the compound `CC(C)N(CCCNC(=O)Nc1ccc(F)cc1)C[C@H]1O[C@@H](n2cnc3c(NCc4cccc(Cl)c4)ncnc32)[C@H](O)[C@@H]1O`, in data set [7], the IC50 turned out to be 15.3 µM. Further, the CC50 at 192 h in data set [8] turned out to be 20 µM. Further, the selectivity ratio in data set [9] came out at 1.31.
As to `COC(=O)CCN(C[C@H]1O[C@@H](n2cnc3c(NCc4cccc(F)c4)ncnc32)[C@H](O)[C@@H]1O)C(C)C`, in data set [7], the half-maximal inhibitory concentration (IC50) was more than 50 µM.
`CC(C)N(CCCN)C[C@H]1O[C@@H](n2cnc3c(NCc4cccc(F)c4)ncnc32)[C@H](O)[C@@H]1O`: the half-maximal inhibitory concentration (IC50) in data set [7] is more than 50 µM.
For `CC(C)N(CCCNC(=O)NC(C)(C)C)C[C@H]1O[C@@H](n2cnc3c(NCc4cccc(Cl)c4)ncnc32)[C@H](O)[C@@H]1O`, the 50% inhibitory concentration (IC50) in data set [7] was 20.6 µM. In addition, the midpoint of cytotoxicity in [8], the CC50 at 192 h, lay at 58.5 µM. The selectivity ratio in [9] amounted to 2.84.
Turning to `CC(C)N(CCCNC(=O)Nc1ccc(F)cc1)C[C@H]1O[C@@H](n2cnc3c(NCc4cccc(F)c4)ncnc32)[C@H](O)[C@@H]1O`, in data set [7], the 50% inhibitory concentration (IC50) was more than 50 µM.
For the compound `CC(C)NC[C@H]1O[C@@H](n2cnc3c(NCc4cccc(Cl)c4)ncnc32)[C@H](O)[C@@H]1O`, in [7], the IC50 came out at 6.33 µM. Also, half-maximal cytotoxicity in data set [8] (CC50 at 192 h) was put at 29.4 µM. In addition, the selectivity ratio in [9] was determined as 4.64.
On to `CC(C)N(CCCNC(=O)Nc1cccc(C(F)(F)F)c1)C[C@H]1O[C@@H](n2cnc3c(NCc4cccc(F)c4)ncnc32)[C@H](O)[C@@H]1O`, for which the concentration for half-maximal inhibition (IC50) in data set [7] came out at 6.99 µM. The compound further yielded a CC50 at 192 h in data set [8] of 12.9 µM. Also, the selectivity ratio in data set [9] was determined as 1.84. Besides, the “Ratio IC50” value in [10] is recorded as 5 - 7.7.
Consider `CC(C)N(CCCNC(=O)NC1CCCCC1)C[C@H]1O[C@@H](n2cnc3c(NCc4cccc(F)c4)ncnc32)[C@H](O)[C@@H]1O`, for which the concentration for half-maximal inhibition (IC50) in [7] was more than 50 µM.
As for `CC(C)N(CCCNC(=O)Nc1ccc(C(C)(C)C)cc1)C[C@H]1O[C@@H](n2cnc3c(NCc4cccc(F)c4)ncnc32)[C@H](O)[C@@H]1O`, the IC50 in data set [7] is 6.65 µM. This compound also had a 50% cytotoxic concentration (CC50) at 192 h in [8] of 18.7 µM. The selectivity ratio in data set [9] was 2.81. Further, in [10], the “Ratio IC50” value is recorded as 5 - 7.7.
For the compound `CC(C)N(CCCNC(=O)Nc1cccc(C(F)(F)F)c1)C[C@H]1O[C@@H](n2cnc3c(NCc4cccc(Cl)c4)ncnc32)[C@H](O)[C@@H]1O`, the half-maximal inhibitory concentration (IC50) in data set [7] stood at 4.56 µM. The compound further returned a cytotoxic concentration (CC50) at 192 h in [8] of 5.88 µM. Moreover, the selectivity ratio in data set [9] came to 1.29. Besides, in [10], the “Ratio IC50” value was 5 - 7.7.
On to `COc1ccc(NC(=O)NCCCN(C[C@H]2O[C@@H](n3cnc4c(NCc5cccc(Cl)c5)ncnc43)[C@H](O)[C@@H]2O)C(C)C)cc1`, for which the IC50 in [7] is more than 50 µM.
Take `COC(=O)CCN(C[C@H]1O[C@@H](n2cnc3c(NCc4cccc(Cl)c4)ncnc32)[C@H](O)[C@@H]1O)C(C)C`: the half-inhibitory concentration (IC50) in data set [7] was more than 50 µM.
Consider `CC(C)N(CCCNC(=O)NC1CCCCC1)C[C@H]1O[C@@H](n2cnc3c(NCc4cccc(Cl)c4)ncnc32)[C@H](O)[C@@H]1O`, for which, in [7], the IC50 amounted to 12.2 µM. The compound further gave a CC50 at 192 h in data set [8] of 57.6 µM. For the same compound, in [9], the selectivity ratio is 4.7.
The like results for `CC(C)N(CCCO)C[C@H]1O[C@@H](n2cnc3c(NCc4cccc(Cl)c4)ncnc32)[C@H](O)[C@@H]1O` were, in that order, 27.5 µM, 70.6 µM and 2.57.
On to `Cc1ccc(NC(=O)NCCCN(C[C@H]2O[C@@H](n3cnc4c(NCc5cccc(F)c5)ncnc43)[C@H](O)[C@@H]2O)C(C)C)cc1`, for which the IC50 in [7] is more than 50 µM.
Regarding `CC(C)NC[C@H]1O[C@@H](n2cnc3c(NCc4cccc(F)c4)ncnc32)[C@H](O)[C@@H]1O`, in data set [7], the half-inhibitory concentration (IC50) was determined as 30 µM. The compound also showed a CC50 at 192 h in data set [8] of more than 200 µM. Further, the selectivity ratio in data set [9] is more than 6.67.
For `CC(C)N(CCCN)C[C@H]1O[C@@H](n2cnc3c(NCc4cccc(Cl)c4)ncnc32)[C@H](O)[C@@H]1O`, the IC50 in [7] was more than 50 µM.
As to `CC(C)N(CCCNC(=O)Nc1ccc(C(F)(F)F)cc1)C[C@H]1O[C@@H](n2cnc3c(NCc4cccc(Cl)c4)ncnc32)[C@H](O)[C@@H]1O`, in data set [8], the CC50 at 192 h came to 6.35 µM.
For `Cc1ccc(NC(=O)NCCCN(C[C@H]2O[C@@H](n3cnc4c(NCc5cccc(Cl)c5)ncnc43)[C@H](O)[C@@H]2O)C(C)C)cc1`, the 50% inhibitory concentration (IC50) in data set [7] is 5.8 µM. In addition, the CC50 at 192 h in data set [8] came to 19.1 µM. Also, in data set [9], the selectivity ratio is 3.29. Further, the “Ratio IC50” value in data set [10] is 5 - 7.7.
`Nc1ncnc2c1ncn2[C@@H]1O[C@H](C[C@@H](N)CC[C@H](N)C(=O)O)[C@@H](O)[C@H]1O` [SINEFUNGIN]: in data set [7], the IC50 is more than 50 µM.

The Ki is a measure of affinity in units of concentration, obtained from inhibition or displacement. The IC50 is the point on the concentration scale where inhibition reaches its midpoint. As usually defined, the CC50 is the concentration giving 50% cytotoxicity. Low values mean harm at low concentration, high ones better tolerance by the cells.
